Assay [1] deals with A549. In words: Induction of apoptosis in human A549 cells assessed as apoptotic effect at 8 uM after 24 to 48 hrs by trypan blue cell counting analysis. It counts as functional. An outline of the steps:
(§1)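 A549 cells (approx. 500,000 per flask) were grown 24 h, then given compound-containing medium for about 24–48 h. Collected cells were pelleted, washed in PBS and mixed 1:1 with 0.4% trypan blue in PBS, pH 7.2. An automated counter distinguished cells with intact and with damaged membranes. Results are % apoptosis ± standard error, 6 experiments each.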

Assay [2] relates to DLD-1. Nature of the assay: Cytotoxicity against human DLD1 cells after 96 hrs by SRB assay. The format is functional, cell-based. An outline of the steps: (§2)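 Monolayer cultures in RPMI 1640 with 10% heat-inactivated FBS and penicillin/streptomycin, 37 °C, 5% CO2. Exponentially growing cells were seeded, then treated 24 h later with serial dilutions (0–30 µM; DMSO or DMF ≤0.5% final) for 96 h. Cells were fixed with 10% TCA at 4 °C, stained with 0.4% SRB and solubilized in 10 mM Tris base; A570 was read. IC50 came from semi-log dose–response curves, ≥3 independent experiments.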
(The SRB assay estimates cell density from bound dye.)

Assay [3] deals with SW-1736. Nature of the assay: Cytotoxicity against human SW1736 cells after 96 hrs by SRB assay. The format is functional, cell-based. An outline of the steps:
as §2

The subject of assay [4] is 8505C. Nature of the assay: Cytotoxicity against human 8505C cells after 96 hrs by SRB assay. It counts as functional, cell-based. The method in brief:
as §2

For assay [5], the system named is MCF7. In words: Cytotoxicity against human MCF7 cells after 96 hrs by SRB assay. The format is functional, cell-based. The method in brief: as §2
Assay [6] concerns A549. Nature of the assay: Cytotoxicity against human A549 cells after 96 hrs by SRB assay. The format is functional, cell-based. An outline of the steps:
as §2

A short description of assay [7]: Cytotoxicity against human A253 cells after 96 hrs by SRB assay. The format is functional, cell-based. The method in brief: as §2
Assay [8] is described as follows: Cytotoxicity against human Lipo cells after 96 hrs by SRB assay. The format is functional, cell-based. The method in brief:
as §2

Assay [9] is described as follows: Cytotoxicity against human 518A2 cells after 96 hrs by SRB assay. It counts as functional, cell-based. An outline of the steps: as §2
Assay [10] relates to A2780. Nature of the assay: Cytotoxicity against human A2780 cells after 96 hrs by SRB assay. It counts as functional, cell-based. The method in brief:
as §2

Assay [11] deals with A549. Nature of the assay: Induction of apoptosis in human A549 cells assessed as appearance of green fluorescent cells at 8 uM after 24 to 48 hrs by acridine orange/ethidium bromide staining based fluorescence microscopy. It counts as functional, cell-based. The method in brief: (§3)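 Approx. 500,000 A549 cells per flask were grown 24 h, then exposed to compound-containing medium for 24–48 h. Cells from the supernatant were pelleted, washed and resuspended in PBS, mixed with AO/EB and examined by fluorescence microscopy. Green fluorescence was scored as apoptotic and red nuclei as necrotic; the read-out is qualitative.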

The test system of assay [12] is A549. In words: Induction of apoptosis in human A549 cells assessed as apoptotic effect after 24 to 48 hrs by trypan blue cell counting analysis. The format is functional. An outline of the steps:
as §1

The test system of assay [13] is A549. Nature of the assay: Induction of apoptosis in human A549 cells assessed as appearance of green fluorescent cells at 20 uM after 24 to 48 hrs by acridine orange/ethidium bromide staining based fluorescence microscopy. The format is functional, cell-based. The method in brief:
as §3

Assay [14] concerns HCT-116. In words: Cytotoxicity against human HCT116 cells after 96 hrs by SRB assay. The format is functional, cell-based. An outline of the steps: as §2
Assay [15] has as its system HT-29. In words: Cytotoxicity against human HT-29 cells after 96 hrs by SRB assay. It counts as functional, cell-based. The method in brief: as §2
Assay [16] relates to A-431. In words: Cytotoxicity against human A431 cells after 96 hrs by SRB assay. The format is functional, cell-based. An outline of the steps: as §2
The test system of assay [17] is A549. In words: Induction of apoptosis in human A549 cells assessed as apoptotic effect at 60 uM after 24 to 48 hrs by trypan blue cell counting analysis. The format is functional. An outline of the steps:
as §1

For assay [18], the system named is A549. Nature of the assay: Induction of apoptosis in human A549 cells assessed as appearance of green fluorescent cells at 60 uM after 24 to 48 hrs by acridine orange/ethidium bromide staining based fluorescence microscopy. The format is functional, cell-based. The method in brief:
as §3

Assay [19] has as its system A549. Nature of the assay: Induction of apoptosis in human A549 cells assessed as apoptotic effect at 90 uM after 24 to 48 hrs by trypan blue cell counting analysis. The format is functional. The method in brief:
as §1

The test system of assay [20] is A549. Nature of the assay: Induction of apoptosis in human A549 cells assessed as appearance of green fluorescent cells at 4 uM after 24 to 48 hrs by acridine orange/ethidium bromide staining based fluorescence microscopy. The format is functional, cell-based. The method in brief: as §3
The test system of assay [21] is A549. Nature of the assay: Induction of apoptosis in human A549 cells assessed as apoptotic effect at 4 uM after 24 to 48 hrs by trypan blue cell counting analysis. The format is functional. The method in brief:
as §1

The source made the active and inactive calls. The calls are words filed in the database; no cut-off is given here. Some results are limits rather than exact numbers.

As to `COC(=O)[C@@]1(C)CC[C@]2(C)CC[C@]3(C)C(=CC(=O)[C@@H]4[C@@]5(C)CC[C@H](NC(=O)[C@H](C)N)C(C)(C)[C@@H]5CC[C@]43C)[C@@H]2C1`, the Activity in assay [1] stood at 56.77%. Further, the IC50 in assay [2] was found to be 6.44 µmol; in [3], 5.25 µmol; in assay [4], 4.46 µmol; in assay [5], 5.08 µmol; in assay [6], 5.38 µmol; in [7], 4.46 µmol. Moreover, the results for the IC50 in assay [8], in [9] and in [10] were 5.82 µmol, 5.55 µmol and 5.39 µmol, respectively. In addition, the outcome in [11] was Active.
Turning to `COC(=O)[C@@]1(C)CC[C@]2(C)CC[C@]3(C)C(=CC(=O)[C@@H]4[C@@]5(C)CC/C(=N\OC(=O)[C@H](C)NC(=O)OC(C)(C)C)C(C)(C)[C@@H]5CC[C@]43C)[C@@H]2C1`, the Activity in assay [12] is 68.54%. The IC50 in assay [2] came out at 19.1 µmol; in assay [3], 14.61 µmol; in assay [4], 15.47 µmol; in assay [5], 15.17 µmol; in assay [6], 15.83 µmol; in [7], 14.12 µmol. Besides, the IC50 in [8] amounted to 18.99 µmol; in [9], 16.49 µmol; in [10] it was 12.03 µmol. Also, in assay [13], the outcome was Active.
Consider `CCOC(=O)[C@@]1(C)CC[C@]2(C)CC[C@]3(C)C(=CC(=O)[C@@H]4[C@@]5(C)C[C@H](F)[C@@H](O)C(C)(C)[C@@H]5CC[C@]43C)[C@@H]2C1`, for which the IC50 in assay [14] was greater than 30 µmol; in assay [2] it was greater than 30 µmol; in assay [5], greater than 30 µmol; in [15], 24.72 µmol; in [6] it was greater than 30 µmol; in assay [7], greater than 30 µmol. Moreover, the IC50 in assay [8], in [16] and in assay [9] was greater than 30 µmol in each case. Also, the Activity in assay [17] is 80.32%. The result in assay [18] was Active.
On to `CC1(C)[C@@H](O)CC[C@]2(C)[C@H]3C(=O)C=C4[C@@H]5C[C@@](C)(C(=O)O)CC[C@]5(C)CC[C@@]4(C)[C@]3(C)CC[C@@H]12` [ENOXOLONE], for which, in [19], the Activity amounted to 73.73%.
For `COC(=O)[C@@]1(C)CC[C@]2(C)CC[C@]3(C)C(=CC(=O)[C@@H]4[C@@]5(C)CC[C@H](N)C(C)(C)[C@@H]5CC[C@]43C)[C@@H]2C1`, the IC50 was determined as 2.56 µmol in assay [2]; 2.62 µmol in [3]; 2.45 µmol in assay [4]; 2.47 µmol in [5]; 2.51 µmol in assay [6]; 2.36 µmol in assay [7]. The IC50 in assay [8] stood at 2.74 µmol; in [9], 2.52 µmol; in assay [10], 3.32 µmol. In assay [20], the outcome was Active. Also, in [21], the Activity is 74.21%.
For the compound `CC1(C)[C@@H](OC(=O)CNCCCN)CC[C@]2(C)[C@H]3C(=O)C=C4[C@@H]5C[C@@](C)(C(=O)OCc6ccccc6)CC[C@]5(C)CC[C@@]4(C)[C@]3(C)CC[C@@H]12`, in [1], the Activity is 80.57%. Also, the IC50 in assay [2] is 4.96 µmol; in assay [4], 2.07 µmol; in assay [6], 4.74 µmol; in assay [7], 1.96 µmol; in [8], 2.99 µmol; in [9] it was 5.14 µmol. Moreover, in [11], the outcome was Active.
In the case of `COC(=O)[C@@]1(C)CC[C@]2(C)CC[C@]3(C)C(=CC(=O)[C@@H]4[C@@]5(C)CC[C@@H](N)C(C)(C)[C@@H]5CC[C@]43C)[C@@H]2C1`, the IC50 came to 3.21 µmol in [2]; 2.84 µmol in [3]; 2.33 µmol in assay [4]; 2.55 µmol in [5]; 3.33 µmol in [6]; 2.44 µmol in assay [7]. Also, the values for the IC50 in assay [8], in assay [9] and in assay [10] were 3.3 µmol, 2.74 µmol and 3.42 µmol, respectively. Moreover, in assay [20], the outcome was Active. Moreover, the Activity in assay [21] came to 64.88%.

Source of the values: ChEMBL document CHEMBL2151003, “Synthesis and antitumor activity of ring A modified glycyrrhetinic acid derivatives” (Eur J Med Chem, 2011).
